According to ChEMBL document CHEMBL1146375, “Synthetic studies on novel benzimidazolopeptides with antimicrobial, cytotoxic and anthelmintic potential” (2007):
≈ marks a conversion by molar mass, not a printed value.

Columns and labels:
Bacillus subtilis [1] = assay: Antibacterial activity against Bacillus subtilis NCIM 2063 after 18 hrs by disc diffusion method; type: functional
Outline: (§1)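 Modified Kirby-Bauer disc diffusion. Plates inoculated with spore suspension (about 6 × 10⁴ spores mL^-1). Sterile 6 mm paper discs carried test samples at 10 mg mL^-1; ciprofloxacin disc as reference, DMF disc as negative control. Plates held 18 h at 37 °C. Inhibition zone diameters (mm) averaged over triplicate sets.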

Staphylococcus aureus [2] = assay: Antibacterial activity against Staphylococcus aureus NCIM 2079 after 18 hrs by disc diffusion method; type: functional; outline: as §1
Pseudomonas aeruginosa [3] = assay: Antibacterial activity against Pseudomonas aeruginosa NCIM 2034 after 18 hrs by disc diffusion method; type: functional; outline: as §1
Escherichia coli [4] = assay: Antibacterial activity against Escherichia coli NCIM 2065 after 18 hrs by disc diffusion method; type: functional; outline: as §1
Candida albicans [5] = assay: Antifungal activity against Candida albicans MUCC 29 after 48 hrs by disc diffusion method; type: functional
Outline: (§2)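 Agar well diffusion on plates inoculated with spore suspension in normal saline from cultures on Sabouraud's broth. Wells punched and loaded with test samples or griseofulvin at 10 mg mL^-1, with DMSO as negative control. Incubated 48 h at 37 °C.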

Microsporum audouinii [6] = assay: Antifungal activity against Microsporum audouinii MUCC 545 after 48 hrs by disc diffusion method; type: functional; outline: as §2
Trichophyton benhamiae [7] = assay: Antifungal activity against Trichophyton mentagrophytes MUCC 665 after 48 hrs by disc diffusion method; type: functional, Arthroderma benhamiae; outline: as §2
Aspergillus niger = assay: Antifungal activity against Aspergillus niger MUCC 177 after 48 hrs by disc diffusion method; type: functional; outline: as §2
Bacillus subtilis [8] = assay: Antibacterial activity against Bacillus subtilis NCIM 2063 after 18 hrs by tube dilution method; type: functional; conditions: NCIM 2063, 18 h
Outline: (§3)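 Tube dilution MIC. Stock diluted in sterile broth to seven concentrations from 200 to 3.1 […]. Each tube inoculated with one loopful of test bacterium and incubated 18 h at 37 °C. MIC read from presence or absence of growth.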

Staphylococcus aureus [9] = assay: Antibacterial activity against Staphylococcus aureus NCIM 2079 after 18 hrs by tube dilution method; type: functional; conditions: NCIM 2079, 18 h; outline: as §3
Pseudomonas aeruginosa [10] = assay: Antibacterial activity against Pseudomonas aeruginosa NCIM 2034 after 18 hrs by tube dilution method; type: functional; conditions: NCIM 2034, 18 h; outline: as §3
Escherichia coli [11] = assay: Antibacterial activity against Escherichia coli NCIM 2065 after 18 hrs by tube dilution method; type: functional; conditions: NCIM 2065, 18 h
Candida albicans [12] = assay: Antifungal activity against Candida albicans MUCC 29 after 48 hrs by tube dilution method; type: functional
Outline: (§4)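 Tube dilution MIC as for bacteria (seven concentrations, 200–3.1 […]), with DMSO in place of DMF. Tubes inoculated with fungal culture and incubated 48 h at 37 °C. MIC read from presence or absence of growth.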

Microsporum audouinii [13] = assay: Antifungal activity against Microsporum audouinii MUCC 545 after 48 hrs by tube dilution method; type: functional; outline: as §4
Trichophyton benhamiae [14] = assay: Antifungal activity against Trichophyton mentagrophytes MUCC 665 after 48 hrs by tube dilution method; type: functional, Arthroderma benhamiae; outline: as §4
Eudrilus [15] = assay: Anthelmintic activity against Eudrilus sp. assessed as mean paralyzing time; type: functional
Outline: (§5)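 Earthworms exposed to test suspensions at 2 mg mL^-1 (0.2% w/v), made by triturating compound with Tween 80 (0.5%) and distilled water, then mechanically stirred 30 min. Mebendazole suspension prepared alike as reference. Paralysis and death times recorded; death confirmed by no movement in 50 °C water. Means from triplicate sets.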

Eudrilus [16] = assay: Anthelmintic activity against Eudrilus sp. assessed as mean death time; type: functional
Outline: (§6)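 Earthworms exposed to test suspensions at 2 mg mL−1, prepared by triturating compound with Tween 80 (0.5%) and distilled water, stirring 30 min, then diluting to 0.2% w/v. Mebendazole suspension was made the same way. Death was confirmed by moving worms into 50 °C warm water and looking for movement. Mean death time (min) taken from triplicate sets.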

[17] = Growth inhibition of DLA cells at 500 ug/mL after 3 hrs; type: functional; conditions: Mus musculus
Outline: (§7)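 DLA and EAC cells passaged intraperitoneally in albino mice, harvested after 15–20 days and adjusted to 1 × 10⁶ cells/mL. Dilutions in Dulbecco's medium (500–31.25, some down to 3.91 µg/mL; 5-FU reference) mixed 1:1 with cells and held 3 h at 37 °C. Trypan blue exclusion gave % growth inhibition; CTC50 by graphical extrapolation.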

[18] = Growth inhibition of DLA cells at 250 ug/mL after 3 hrs; type: functional; conditions: Mus musculus; outline: as §7
[19] = Growth inhibition of DLA cells at 125 ug/mL after 3 hrs; type: functional; conditions: Mus musculus; outline: as §7
[20] = Growth inhibition of DLA cells at 62.5 ug/mL after 3 hrs; type: functional; conditions: Mus musculus; outline: as §7
[21] = Growth inhibition of DLA cells at 31.25 ug/mL after 3 hrs; type: functional; conditions: Mus musculus; outline: as §7
[22] = Growth inhibition of DLA cells after 3 hrs; type: functional; conditions: Mus musculus; outline: as §7
[23] = Growth inhibition of EAC cells at 500 ug/mL after 3 hrs; type: functional; conditions: Mus musculus, Ehrlich; outline: as §7
[24] = Growth inhibition of EAC cells at 250 ug/mL after 3 hrs; type: functional; conditions: Mus musculus, Ehrlich; outline: as §7
[25] = Growth inhibition of EAC cells at 125 ug/mL after 3 hrs; type: functional; conditions: Mus musculus, Ehrlich; outline: as §7
[26] = Growth inhibition of EAC cells at 62.5 ug/mL after 3 hrs; type: functional; conditions: Mus musculus, Ehrlich; outline: as §7
[27] = Growth inhibition of EAC cells at 31.25 ug/mL after 3 hrs; type: functional; conditions: Mus musculus, Ehrlich; outline: as §7
[28] = Growth inhibition of EAC cells after 3 hrs; type: functional; conditions: Mus musculus, Ehrlich; outline: as §7
[29] = Anthelmintic activity against Megascoplex konkanensis ICARBC 211 assessed as mean paralyzing time; type: functional; outline: as §5
[30] = Anthelmintic activity against Megascoplex konkanensis ICARBC 211 assessed as mean death time; type: functional; outline: as §5
Pontoscolex corethrurus [31] = assay: Anthelmintic activity against Pontoscolex corethrurus ICARBC 408 assessed as mean paralyzing time; type: functional; outline: as §5
Pontoscolex corethrurus [32] = assay: Anthelmintic activity against Pontoscolex corethrurus ICARBC 408 assessed as mean death time; type: functional; outline: as §6

Compound	inhibition zone (IZ) (Bacillus subtilis [1])	inhibition zone (IZ) (Staphylococcus aureus [2])	inhibition zone (IZ) (Pseudomonas aeruginosa [3])	inhibition zone (IZ) (Escherichia coli [4])	inhibition zone (IZ) (Candida albicans [5])	inhibition zone (IZ) (Microsporum audouinii [6])	inhibition zone (IZ) (Trichophyton benhamiae [7])	inhibition zone (IZ) (Aspergillus niger)	MIC (Bacillus subtilis [8])	MIC (Staphylococcus aureus [9])	MIC (Pseudomonas aeruginosa [10])	MIC (Escherichia coli [11])	MIC (Candida albicans [12])	MIC (Microsporum audouinii [13])	MIC (Trichophyton benhamiae [14])	Time (Eudrilus [15])	Time (Eudrilus [16])	inhibition at 500 µg/mL [17]	inhibition at 250 µg/mL [18]	inhibition at 125 µg/mL [19]	other results
COC(=O)[C@H](Cc1cnc[nH]1)NC(=O)[C@H](Cc1cnc[nH]1)NC(=O)c1cc(-c2nc3cc(C)c(C)cc3[nH]2)ccc1O	13 mm	11 mm	21 mm	17 mm	20 mm	11 mm	15 mm	17 mm	6 µg/mL (≈ 10.5 µM)	12.5 µg/mL (≈ 21.9 µM)	6 µg/mL (≈ 10.5 µM)	12.5 µg/mL (≈ 21.9 µM)	6 µg/mL (≈ 10.5 µM)	6 µg/mL (≈ 10.5 µM)	6 µg/mL (≈ 10.5 µM)	10.38 min	21.78 min	36.8%	31.6%	21%	inhibition at 62.5 µg/mL [20]: 15.8%; inhibition at 31.25 µg/mL [21]: 7.89%; CC50 [22]: > 877 µM; inhibition at 500 µg/mL [23]: 21.4%; inhibition at 250 µg/mL [24]: 14.3%; inhibition at 125 µg/mL [25]: 7.14%; inhibition at 62.5 µg/mL [26]: 7.14%; inhibition at 31.25 µg/mL [27]: 3.57%; CC50 [28]: > 877 µM; TIME [29]: 0.175 h; TIME [30]: 0.305 h; Time (Pontoscolex corethrurus [31]): 12.22 min; Time (Pontoscolex corethrurus [32]): 23.75 min
O=C(O)[C@@H]1CCCN1C(=O)[C@@H]1CCCN1C(=O)[C@@H]1CCCN1C(=O)c1cc(-c2nc3ccc([N+](=O)[O-])cc3[nH]2)ccc1O	14 mm	11 mm	28 mm	17 mm	24 mm	13 mm	17 mm	17 mm	6 µg/mL (≈ 10.2 µM)	12.5 µg/mL (≈ 21.2 µM)	6 µg/mL (≈ 10.2 µM)	25 µg/mL (≈ 42.3 µM)	6 µg/mL (≈ 10.2 µM)	6 µg/mL (≈ 10.2 µM)	12.5 µg/mL (≈ 21.2 µM)	26.54 min	37.23 min	65.8%	52.6%	47.4%	inhibition at 62.5 µg/mL [20]: 34.2%; inhibition at 31.25 µg/mL [21]: 18.4%; CC50 [22]: 332 µM; inhibition at 500 µg/mL [23]: 28.7%; inhibition at 250 µg/mL [24]: 21.4%; inhibition at 125 µg/mL [25]: 10.7%; inhibition at 62.5 µg/mL [26]: 7.14%; inhibition at 31.25 µg/mL [27]: 3.57%; CC50 [28]: > 847 µM; TIME [29]: 0.418 h; TIME [30]: 0.567 h; Time (Pontoscolex corethrurus [31]): 30.52 min; Time (Pontoscolex corethrurus [32]): 40.2 min
Cc1cc2nc(-c3c(I)cc(C(=O)N[C@@H](Cc4cnc[nH]4)C(=O)N4CCC[C@H]4C(=O)O)cc3I)[nH]c2cc1C	16 mm	13 mm	27 mm	18 mm	25 mm	10 mm	13 mm	14 mm	6 µg/mL (≈ 7.98 µM)	12.5 µg/mL (≈ 16.6 µM)	6 µg/mL (≈ 7.98 µM)	12.5 µg/mL (≈ 16.6 µM)	6 µg/mL (≈ 7.98 µM)	25 µg/mL (≈ 33.2 µM)	6 µg/mL (≈ 7.98 µM)	13.37 min	23.86 min	52.6%	42.1%	34.2%	inhibition at 62.5 µg/mL [20]: 28.9%; inhibition at 31.25 µg/mL [21]: 13.2%; CC50 [22]: 583 µM; inhibition at 500 µg/mL [23]: 35.7%; inhibition at 250 µg/mL [24]: 28.6%; inhibition at 125 µg/mL [25]: 10.7%; inhibition at 62.5 µg/mL [26]: 10.7%; inhibition at 31.25 µg/mL [27]: 7.14%; CC50 [28]: > 665 µM; TIME [29]: 0.228 h; TIME [30]: 0.373 h; Time (Pontoscolex corethrurus [31]): 17.38 min; Time (Pontoscolex corethrurus [32]): 29.33 min
